CHRM4 agonist = agonists of human muscarinic M4 receptor (CHRM4); CHO-K1 hM4/Gqi5, Fluo-8 calcium fluorescence; vehicle 0%, full acetylcholine response 100%; activation, % at 3 µM; AID 624127; P08173; hit rate 0.14% among 360,000;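 active = activation above the run mean over all test wells plus 3 SD, cut at about 32% in these data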;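 also: peak over basal fluorescence ratio per well then scaled between controls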
Target sequence (P08173 whole entry, looked up): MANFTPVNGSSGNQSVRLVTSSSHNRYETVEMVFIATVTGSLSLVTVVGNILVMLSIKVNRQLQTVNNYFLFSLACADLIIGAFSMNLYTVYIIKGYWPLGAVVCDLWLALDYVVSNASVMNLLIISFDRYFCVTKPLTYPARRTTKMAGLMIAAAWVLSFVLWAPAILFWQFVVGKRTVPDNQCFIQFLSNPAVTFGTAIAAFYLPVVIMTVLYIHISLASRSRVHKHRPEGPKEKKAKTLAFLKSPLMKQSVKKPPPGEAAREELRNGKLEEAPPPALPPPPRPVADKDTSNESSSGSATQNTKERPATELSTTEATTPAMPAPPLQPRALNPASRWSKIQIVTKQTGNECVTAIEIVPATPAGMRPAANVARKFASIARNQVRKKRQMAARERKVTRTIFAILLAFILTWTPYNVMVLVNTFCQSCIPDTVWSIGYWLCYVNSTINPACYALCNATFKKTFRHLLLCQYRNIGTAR
M5 antag = antagonists of human muscarinic M5 receptor (CHRM5); inhibition, % at 3 µM; CHO-hM5 cells, Fluo-8 calcium fluorescence, ACh EC80; AID 624040; hit rate 0.59% among 360,000; P08912;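 active = inhibition above a per-plate cutoff, the mean of that plate's test compounds plus 3 SD, cut at about 27% in these data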
CHRM5 agonist = agonists of human muscarinic M5 receptor (CHRM5); P08912; CHO-K1 hM5 cells, Fluo-8 calcium fluorescence; 0% DMSO wells, 100% maximal acetylcholine response; activation, % at 3 µM; hit rate 0.19% among 360,000;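 active = activation above the run's mean over test compounds plus 3 SD, cut at about 23% in these data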;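 also: signal is peak over basal fluorescence ratio across the kinetic read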
M4 antag = antagonists of human muscarinic M4 receptor (CHRM4); inhibition, % at 3 µM; AID 624125; hit rate 0.73% among 360,000; CHO-hM4 cells, ACh EC80, Fluo-8 calcium fluorescence;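 active = inhibition above its plate's cutoff, the mean inhibition of sample wells plus 3 SD, cut at about 27% in these data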
M5 PAM = positive allosteric modulators of human muscarinic M5 receptor; AID 624038; P08912; hit rate 0.3% among 360,000; CHO-K1 hM5, Fluo-8 calcium, ACh EC20 PAM; 0% = ACh EC20, 100% = ACh EC100; activation, % at 3 µM;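 active = activation above the run cutoff, the mean activation of all test compounds plus 3 SD, cut at about 18% in these data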
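System: CHO-K1 hM5 cells. Reagent: acetylcholine, EC20 level. Compound dosing: single dose, 3 µM nominal final test concentration. Timing: Post-acetylcholine fluorescence recording 140 s. Detection: Fluo-8 calcium fluorescence. Read-out: % activation, ACh-normalized. Benchmarks: ACh EC20 and EC100 wells. Repeats: singlicate, one well per test compound.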
CHRM4 PAM = positive allosteric modulators of human muscarinic M4 receptor; P08173; AID 624126; CHO-K1 hM4/Gqi5, Fluo-8 calcium fluorescence, ACh EC20; 0% = ACh EC20, 100% = maximal ACh; hit rate 0.4% among 360,000; activation, % at 3 µM;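 active = activation above its plate's cutoff, the mean activation of sample wells plus 3 SD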
A number is an active result; 0 = inactive; ! = a repeat was not active. Rows were chosen to be rich in hits. Some 1.9% of all compounds tested hit in one or more screens of this group.

SMILES	CHRM4 agonist	M5 antag	CHRM5 agonist	M4 antag	M5 PAM	CHRM4 PAM
O=C1CC(N2CCN(C/C=C/c3ccccc3)CC2)C(=O)N1CCc1ccccc1 (stereo not drawn)	0	0	0	0	0	0
N=c1sccn1CC(=O)NCCc1ccc(Cl)cc1Cl	0	0	0	35.0	0	0
Cc1ccc(Nc2ccc(N)cc2S(=O)(=O)O)cc1	0	0	0	0	0	0
O=C(O)CN1C(=O)CSc2ccccc21	0	0	0	0	0	0
Cc1ccc(-c2csc(NC(=O)c3ccco3)n2)cc1C	0	0	26	0	0	0
CNC(=O)c1cc(C(=O)c2ccc(C(F)(F)F)cc2F)c[nH]1	0	0	0	0	0	0
Cc1ccc2c(c1)nnn2C1CCN(C(=O)C23CC4CC(CC(C4)C2)C3)CC1	0	0	0	0	0	0
OCC[C@H]1C[C@@H](O)[C@H](O)[C@]2(CCc3ccccc3O2)O1	0	0	0	0	0	0
Cc1nnc2ccc(Oc3ccc(-c4ccccc4)cc3)nn12	0	33.7	0	0	0	0
O=C1Nc2ccc(Br)cc2C1(O)c1ccccc1 (stereo not drawn)	0	0	0	0	0	0
CC(=O)c1sc2nc(-c3ccccc3)cc(C)c2c1N	0	0	0	0	0	42
O=C(NCc1cccnc1)C(=O)C1C(=O)Nc2ccccc21 (stereo not drawn)	0	0	0	0	18	0
O=[N+]([O-])c1cccc(/C=N/Nc2nc(NCc3ccccc3)nc(N3CCOCC3)n2)c1O	46.2	0	0	0	0	0
O=C(Nc1nnc(-c2cccs2)o1)c1cccc(C(F)(F)F)c1	65	0	0	0	0	0
CCCCCCCCCCCCCCCC[n+]1cccc(C(=O)N(CC)CC)c1	0	43.4!	0	41.3	0	0
CC(=O)Nc1scc(C)c1-c1nc2ccccc2s1	0	0	0	0	0	0
O=C(COC(=O)CCCCCN=C1NS(=O)(=O)c2ccccc21)Nc1ccc(Cl)c(Cl)c1	0	45	0	0	0	0
C/C=C(/C)C(=O)OC1CC(C)(C)C[C@H]2C3=CC[C@@H]4[C@@]5(C)CCC(O[C@@H]6O[C@@H](C(=O)O)[C@@H](O)C(O[C@@H]7OC[C@H](O)[C@@H](O)[C@@H]7O[C@@H]7OC(CO)C(O)[C@@H](O)[C@@H]7O)C6O[C@@H]6OC(CO)C(O)C(O)C6O)[C@@](C)(CO)[C@@H]5CC[C@]4(C)[C@]3(C)CC(O)[C@@]12CO (stereo partly drawn)	74.8	0	0	0	0	0
N=c1sccn1CC(=O)Nc1ccc(SC(F)F)cc1	0	0	0	0	0	0
CC(C)CNC(=S)NNC(=O)CC(C)O (stereo not drawn)	0	0	0	0	18	0
C(=C\c1ccccc1)/CN1CCN(C(c2cc3ccccc3o2)c2nnnn2-c2ccc3c(c2)OCCO3)CC1 (stereo not drawn)	0	42.4	0	0	0	0
O=C(CCc1nnc2n(Cc3ccc(Cl)cc3)c(=O)c3ccccc3n12)NCCN1CCCC1	0	0	0	0	0	0

Screening results from PubChem BioAssay.
